Assay outcomes as filed in PubChem.
HTRA1 inhibitor – HTRA1 serine protease inhibitors, primary screen, biochemical, fluorescence polarization, HTS | Q92743 | recombinant HTRA1, FP-rhodamine activity-based probe | inhibition, % at 5.96 µM | hit rate 0.5% among 340,000 | AID 504803, 2011; in the data active = inhibition above about 36%
Target sequence (Q92743 whole entry, looked up): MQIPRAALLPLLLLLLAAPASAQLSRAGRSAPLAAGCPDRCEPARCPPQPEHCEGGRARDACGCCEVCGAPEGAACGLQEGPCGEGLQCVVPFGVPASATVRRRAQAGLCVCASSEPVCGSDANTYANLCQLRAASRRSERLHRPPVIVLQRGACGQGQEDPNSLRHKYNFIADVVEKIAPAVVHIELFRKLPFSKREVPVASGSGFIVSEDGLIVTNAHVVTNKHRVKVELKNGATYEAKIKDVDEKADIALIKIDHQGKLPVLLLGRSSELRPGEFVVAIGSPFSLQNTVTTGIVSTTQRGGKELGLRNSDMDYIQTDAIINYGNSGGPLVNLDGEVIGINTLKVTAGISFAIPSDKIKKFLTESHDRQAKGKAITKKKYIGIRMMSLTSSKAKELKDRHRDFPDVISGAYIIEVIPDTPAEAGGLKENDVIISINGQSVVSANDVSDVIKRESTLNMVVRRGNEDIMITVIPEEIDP
ABHD4 inh – ABHD4 inhibitors, primary screen, biochemical, fluorescence polarization, mouse; (Lyso)-N-acylphosphatidylethanolamine lipase (Mus musculus), Q8VD66; purified mABHD4, FP-Rh probe fluorescence polarization; inhibition, % at 8.92 µM; hit rate 0.54% among 370,000; AID 720543, 2013;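 active = inhibition exceeding the mean over every tested compound plus 3 SD, cut at about 30% in these data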
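system = mouse ABHD4 enzyme, wild type | medium = HEPES pH 7.0, NaCl, Pluronic buffer | also added = FP-Rh probe | incubation = Enzyme–compound pre-incubation 45 min, then probe 60 min, both 25 °C | technique = fluorescence polarization, excitation 525 nm, emission 598 nm, BODIPY TMR filters | controls = S159A mutant high control, sample median low control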
PRMT1 inh – PRMT1 methyltransferase inhibitors, primary screen, biochemical, fluorescence polarization; recombinant PRMT1, activity-based probe fluorescence polarization; Protein arginine N-methyltransferase 1 (Homo sapiens), Q99873; hit rate 1.3% among 370,000; AID 652257, 2013; inhibition, % at 2.79 µM;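 active = inhibition above about 21% made by adding two undisclosed values, limit read from the data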
SIAE primary – human SIAE inhibitors, primary screen, biochemical, fluorescence polarization, FP-Rh probe, 1536-well HTS; inhibition, % at 9.66 µM; hit rate 0.69% among 370,000; AID 1053197, 2014; SIAE FP-Rh probe binding; Sialate O-acetylesterase (Homo sapiens), Q9HAT2;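 active = inhibition above a cutoff: mean of compounds within the control limits plus 3 SD of those, cut at about 17% in these data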
TCR-CD3 inh – inhibitors of human TCR-CD3 interaction, primary screen, biochemical, fluorescence, TAMRA-labeled TCR probe; AID 651800, 2012; T-cell receptor (TCR); hit rate 0.37% among 360,000; inhibition, % at 9.4 µM;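 note: recombinant mutant TCR 2C K166C tagged with TAMRA read by polarization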
BSA probe FL – compounds interfering with TAMRA-BSA probe, counter-screen for TCR-CD3 interaction inhibitor project, biochemical, fluorescence, TAMRA-labeled BSA; shares compounds with TCR-CD3 inh; TAMRA-labeled BSA probe fluorescence counterscreen; inhibition, % at 9.4 µM; hit rate 10% among 1,200; in the data active = inhibition above about 23%
TCR-CD3 inh conf – TCR-CD3 interaction inhibitors, retest, confirmation, biochemical, fluorescence, TAMRA-labeled TCR probe; hit rate 48% among 1,200; inhibition, % at 9.4 µM; TAMRA-labeled TCR probe fluorescence binding assay; shares compounds with TCR-CD3 inh
PRMT1 confirm – PRMT1 methyltransferase inhibitors, confirmation, biochemical, fluorescence polarization, triplicate; shares compounds with PRMT1 inh; recombinant His-PRMT1, activity-based probe fluorescence polarization; inhibition, % at 2.79 µM; hit rate 42% among 3,300; AID 687036, 2013;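 active = mean inhibition across replicates above the hit cutoff derived for the earlier primary screen, cut at about 22% in these data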
ABHD4 confirm – ABHD4 inhibitors, retest, confirmation, biochemical, fluorescence polarization, mouse. shares compounds with ABHD4 inh. purified mABHD4, FP-Rh probe fluorescence polarization. inhibition, % at 8.92 µM. hit rate 55% among 1,800. AID 720658, 2013;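 active = mean inhibition across replicates above the hit cutoff set in the primary screen, cut at about 30% in these data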
SIAE confirm – human SIAE inhibitors, retest, confirmation, biochemical, fluorescence polarization, FP-Rh probe, triplicate; shares compounds with SIAE primary; SIAE FP-Rh activity-based probe; inhibition, % at 9.66 µM; hit rate 13% among 2,300;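 active = mean inhibition of the replicates above the hit cutoff set in the primary screen, cut at about 17% in these data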;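 note: inhibitors lower polarization as more probe stays unbound to SIAE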
Hits are given with their value; . = inactive; / = no result given. Only some compounds are listed: those with a hit (about 2.7% of all), similar ones and a draw of the others. Cut-off read from the data, not from the text of the source, unless noted: active = inhibition above about 19%; inactive = the rest.

SMILES	HTRA1 inhibitor	ABHD4 inh	PRMT1 inh	SIAE primary	TCR-CD3 inh	BSA probe FL	TCR-CD3 inh conf	SIAE confirm	others
COc1ccc(/C(C)=N/NC(=S)NCCc2ccccc2)c(O)c1	.	.	.	25	22	.	.	24
C/C(=N\NC(=O)c1cc(O)ccc1O)c1cccc(NC(=O)c2cccc(Cl)c2)c1	.	54	31	33	43	.	.	20	ABHD4 confirm=36
CC(NC(=O)C1CCN(Cc2ccc(Oc3ccccc3)cc2)CC1)c1cccc2ccccc12 (centres undefined)	/	.	.	.	.	/	/	/
CC(=O)Nc1ccc(N2C(=O)c3cccc4c(O)ccc(c34)C2=O)cc1	.	.	109	26	54	74	52	17
O=C(Cc1csc(N2CCOCC2)n1)N/N=C/c1ccc(O)c(O)c1O	.	.	.	31	41	.	.	18
Cn1cc(CN2CCC(C(=O)N3CCCC3)CC2)c(-c2ccccc2F)n1	.	.	.	.	.	/	/	/
C[C@H](c1ccccc1)N1C[C@@H](COCc2ccccc2)Oc2cccc(Oc3ccc(F)cc3)c2S1(=O)=O	/	.	.	.	.	/	/	/
CCC(C)Sc1cccc(-c2nc3cnccn3c2NC2CCCCC2)c1 (centres undefined)	.	.	.	.	.	/	/	/
Cc1cccc(/N=C/c2c(O)ccc3oc4c(c23)CCCC4)n1	.	/	/	/	/	/	/	/
Cc1c(C(=O)NNC(=O)c2ccccc2O)oc2ccccc12	.	.	.	21	23	.	25	.
COc1ccccc1NS(=O)(=O)c1cc(NC(=O)C2=NNC(=O)CC2)ccc1C	.	.	.	.	.	/	/	/
CCOC1=CC2=C(C(=O)C(Cl)=CC2=O)[C@@H]2CN(S(=O)(=O)c3ccc(C)cc3)[C@@H](c3ccccc3)[C@H]12	/	89	50	23	.	/	/	18	PRMT1 confirm=91;ABHD4 confirm=101
Cc1ccc(C(=O)Nc2nc(-c3ccco3)c(-c3ccco3)s2)o1	.	36	38	41	31	.	.	.	PRMT1 confirm=29;ABHD4 confirm=.
CN(CCO)c1nc(N)c2c(N)nc3c(c2c1C#N)CC(=O)N3Cc1cccs1	.	.	27	.	21	.	.	/	PRMT1 confirm=.
COc1cc(-c2cc(C(=O)Nc3cccc(S(=O)(=O)N(C)C)c3)c3ccccc3n2)cc(OC)c1OC	.	.	.	.	.	/	/	/
O=C(N/N=C/c1cc(Cl)ccc1O)C(=O)Nc1ccccc1OC(F)(F)C(F)F	.	.	.	.	.	/	/	/
O=C1/C(=C/c2ccc(Cl)cc2)SC(=S)N1CCC(=O)N1CCCCC1CCO (centres undefined)	.	.	.	.	.	/	/	/
CN(C)/C=C1\C=C2C(=O)c3ccccc3N2C1=O	.	.	111	21	39	113	74	38	PRMT1 confirm=54
Cc1nc(Cl)c2c(n1)NC1=C(O2)C(=O)CCC1	.	.	36	.	37	29	30	/	PRMT1 confirm=48
CC(NC(=O)Nc1ccc(O)cc1)(C(F)(F)F)C(F)(F)F	.	66	.	26	54	.	.	.	ABHD4 confirm=.
c1coc(-c2nc(-c3ccco3)c(-c3ccco3)nc2-c2ccco2)c1	74	54	78	29	26	.	.	.	PRMT1 confirm=.;ABHD4 confirm=43
CCOc1ccc(NC(=O)NNC(=O)c2ccc3ccccc3c2O)cc1	.	.	.	21	32	.	23	.
CCOC(=O)c1sc(NC(=O)C2=COCCO2)c(C#N)c1C	.	.	.	.	.	/	/	/
CCC1CCc2sc(C(=O)OCC(=O)N(CCOC)c3c(N)n(Cc4ccccc4)c(=O)[nH]c3=O)cc2C1 (centres undefined)	.	.	.	.	.	/	/	/
O=S1(=O)N[C@@H](Cc2ccccc2)COc2cccc(N3CCCC3)c21	/	.	.	.	.	/	/	/
SMILES	HTRA1 inhibitor	ABHD4 inh	PRMT1 inh	SIAE primary	TCR-CD3 inh	BSA probe FL	TCR-CD3 inh conf	SIAE confirm	others
Cc1ccc(-c2cc(C(=O)N3CC(C)OC(C)C3)c3ccccc3n2)o1 (centres undefined)	.	.	.	.	.	/	/	/
Oc1c(N=Nc2nn[nH]n2)ccc2ccccc12	/	.	35	25	37	146	104	44
CCc1nc2ccc(C(=O)NCCc3ccco3)cc2nc1CC	.	/	/	/	/	/	/	/
Cc1cc(O)ccc1N/C=C1\CCCC1=O	.	69	30	46	34	.	.	.	ABHD4 confirm=.
O=[N+]([O-])c1cc([N+](=O)[O-])c2nonc2c1Nc1ccc(O)cc1	.	46	.	21	43	.	.	.	ABHD4 confirm=.
CSc1ccc(CNC(=O)C2(C)CCN2C(C)C)cc1 (centres undefined)	/	.	.	.	.	/	/	/
CCOC(=O)C1=Nc2cccc3c(O)ccc1c23	/	.	75	30	85	141	110	18	PRMT1 confirm=80
CCc1ccc(S(=O)(=O)/N=C2\C=C(NS(=O)(=O)c3ccccc3)C(=O)c3ccccc32)cc1	.	.	.	.	.	/	/	/
Oc1ccc2ccc(Cl)cc2c1	.	.	.	.	.	/	/	/
CCN1C(=O)/C(=C2\SC(=S)N(NC(=O)c3ccccc3O)C2=O)c2ccccc21	.	31	.	19	31	.	.	26	ABHD4 confirm=73
Nc1ncnc2c1ncn2[C@@H]1O[C@H](CNC(=O)[C@@H]2CCC(=O)N2)[C@@H](O)[C@H]1O	.	/	/	/	/	/	/	/
Cn1ccc2c(N3CCCCCCC3)cc3c(c21)C1CCC3O1 (centres undefined)	/	40	.	49	91	.	.	.	ABHD4 confirm=.
COc1ccccc1N(C)S(=O)(=O)c1ccc(C(=O)OCC(=O)N(C)c2ccccc2)cc1	.	.	.	.	.	/	/	/
NNC(=O)c1cccc(S(=O)(=O)Nc2cccc(C(F)(F)F)c2)c1	.	.	.	.	.	/	/	/
O=C(C1CCN(c2nc(-c3ccc(Br)cc3)cs2)CC1)N1CCNCC1	/	.	.	.	/	/	/	/
O=C1c2cccc3c(O)ccc(c23)C(=O)N1c1ccc(Cl)cc1	.	57	174	37	32	26	21	.	ABHD4 confirm=31
O=C(CCCSc1ccccc1)Nc1nc(-c2ccco2)c(-c2ccco2)s1	.	.	44	28	23	.	.	.	PRMT1 confirm=.
